Values after ≈ are worked out from the molar mass of the structure shown.
Assays:
[1] = tested on: Enterococcus faecium; test: Minimum inhibitory concentration measured against Enterococcus faecium; assay type: functional
[2] = tested on: Moraxella catarrhalis; test: Minimum inhibitory concentration measured against Moraxella catarrhalis; assay type: functional
[3] = tested on: Staphylococcus epidermidis; test: Minimum inhibitory concentration measured against Staphylococcus epidermidis; assay type: functional
[4] = tested on: Streptococcus pneumoniae; test: Minimum inhibitory concentration measured against Streptococcus pneumoniae; assay type: functional
[5] = tested on: Staphylococcus aureus; test: Minimum inhibitory concentration measured against Staphylococcus aureus; assay type: functional
[6] = organism: Rattus norvegicus; test: Inhibition of mitochondrial protein synthesis (MPS) in rat heart mitochondria; assay type: functional
How it was run: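 Rat heart mitochondria were incubated at 1 mg/mL protein (Bradford) in buffer with translation components (ADP, amino acids). Incorporation of S35 methionine was followed for 1 h at 30 °C, then quenched with cold 5% TCA/5 mM methionine. Triplicate aliquots were filtered, washed and counted. Compounds were tested at 6–7 concentrations, ≤1% organic. IC50 came from the linear portion of the percent-of-control curve, as the mean of ≥2 experiments.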

[7] = target: T1, Amine oxidase [flavin-containing] B (Rattus norvegicus, UniProt P19643); test: Inhibition of Monoamine oxidase B in rat primary hepatocytes; assay type: cell-based, Hepatocyte
T1 sequence (P19643 whole entry): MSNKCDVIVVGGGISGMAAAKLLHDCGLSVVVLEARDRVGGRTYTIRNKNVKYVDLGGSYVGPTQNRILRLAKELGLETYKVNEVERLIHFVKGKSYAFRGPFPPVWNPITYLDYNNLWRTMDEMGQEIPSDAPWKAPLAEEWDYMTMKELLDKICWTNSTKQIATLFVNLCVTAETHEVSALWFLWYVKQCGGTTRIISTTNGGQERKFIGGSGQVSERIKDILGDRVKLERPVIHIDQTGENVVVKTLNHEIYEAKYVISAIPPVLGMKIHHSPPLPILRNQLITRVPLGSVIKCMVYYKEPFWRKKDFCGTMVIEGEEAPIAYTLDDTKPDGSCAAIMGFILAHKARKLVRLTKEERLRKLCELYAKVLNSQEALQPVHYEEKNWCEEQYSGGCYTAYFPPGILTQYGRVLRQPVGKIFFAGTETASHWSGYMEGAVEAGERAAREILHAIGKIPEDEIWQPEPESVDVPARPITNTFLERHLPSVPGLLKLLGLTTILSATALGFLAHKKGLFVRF

SMILES	MIC [1] [µg/mL]	MIC [2] [µg/mL]	MIC [3] [µg/mL]	MIC [4] [µg/mL]	MIC [5] [µg/mL]	IC50 [6] [µM]	IC50 [7] [µM]
CC(=O)NC[C@H]1CN(c2ccc(/C=C\F)c(F)c2)C(=O)O1	8 (≈ 27 µM)	32 (≈ 108 µM)	8 (≈ 27 µM)	2 (≈ 6.75 µM)	8 (≈ 27 µM)		
COc1ccc(C(C)C)cc1/C(Br)=C/c1ccc(N2C[C@H](CNC(C)=O)OC2=O)cc1F	> 128	32 (≈ 63.3 µM)	> 128	64 (≈ 127 µM)	> 128		
CC(=O)NC[C@H]1CN(c2ccc(/C=C(\Br)c3cccc(C(N)=O)c3)c(F)c2)C(=O)O1	2 (≈ 4.2 µM)	16 (≈ 33.6 µM)	4 (≈ 8.4 µM)	4 (≈ 8.4 µM)	4 (≈ 8.4 µM)		
CC(=O)NC[C@H]1CN(c2ccc(/C=C(\Br)c3cccc(NC(C)=O)c3)c(F)c2)C(=O)O1	2 (≈ 4.08 µM)	64 (≈ 131 µM)	2 (≈ 4.08 µM)	2 (≈ 4.08 µM)	4 (≈ 8.16 µM)		
CC(=O)NC[C@H]1CN(c2ccc(/C=C/c3cncc(C#N)c3)c(F)c2)C(=O)O1	2 (≈ 5.26 µM)	16 (≈ 42.1 µM)	2 (≈ 5.26 µM)	16 (≈ 42.1 µM)	4 (≈ 10.5 µM)	9.4	> 300
CC(=O)NC[C@H]1CN(c2ccc(/C=C(\Br)c3ccco3)c(F)c2)C(=O)O1	0.5 (≈ 1.18 µM)	1 (≈ 2.36 µM)	0.25 (≈ 0.591 µM)	0.5 (≈ 1.18 µM)	1 (≈ 2.36 µM)		
CC(=O)NC[C@H]1CN(c2ccc(/C=C(\F)S(=O)(=O)c3ccccc3)c(F)c2)C(=O)O1	8 (≈ 18.3 µM)	64 (≈ 147 µM)	8 (≈ 18.3 µM)	8 (≈ 18.3 µM)	8 (≈ 18.3 µM)		
COC(=O)c1cccc(/C(Br)=C/c2ccc(N3C[C@H](CNC(C)=O)OC3=O)cc2F)c1	4 (≈ 8.14 µM)	> 128	8 (≈ 16.3 µM)	32 (≈ 65.1 µM)	8 (≈ 16.3 µM)	150	> 300
CC(=O)NC[C@H]1CN(c2ccc(/C=C(/F)c3cccnc3)c(F)c2)C(=O)O1	4 (≈ 10.7 µM)	32 (≈ 85.7 µM)	4 (≈ 10.7 µM)	4 (≈ 10.7 µM)	8 (≈ 21.4 µM)		
CC(=O)NC[C@H]1CN(c2ccc(/C=C(\F)c3cccc(C=O)c3)c(F)c2)C(=O)O1	1 (≈ 2.5 µM)	64 (≈ 160 µM)	0.5 (≈ 1.25 µM)	4 (≈ 9.99 µM)	1 (≈ 2.5 µM)	9.9	> 300
CC(=O)NC[C@H]1CN(c2ccc(/C=C(\F)c3cnc(N)nc3)c(F)c2)C(=O)O1	8 (≈ 20.5 µM)	32 (≈ 82.2 µM)	4 (≈ 10.3 µM)	8 (≈ 20.5 µM)	16 (≈ 41.1 µM)		
CC(=O)NC[C@H]1CN(c2ccc(/C=C(\Br)c3cccc(C(C)=O)c3)c(F)c2)C(=O)O1	1 (≈ 2.1 µM)	4 (≈ 8.42 µM)	1 (≈ 2.1 µM)	1 (≈ 2.1 µM)	2 (≈ 4.21 µM)		
CC(=O)NC[C@H]1CN(c2ccc(/C=C(\Br)c3cccc(C=O)c3)c(F)c2)C(=O)O1	0.5 (≈ 1.08 µM)	1 (≈ 2.17 µM)	0.25 (≈ 0.542 µM)	1 (≈ 2.17 µM)	0.5 (≈ 1.08 µM)	33	> 300
CC(=O)NC[C@H]1CN(c2ccc(/C=C(\Br)c3ccc(C(C)=O)s3)c(F)c2)C(=O)O1	0.5 (≈ 1.04 µM)	2 (≈ 4.16 µM)	0.5 (≈ 1.04 µM)	0.5 (≈ 1.04 µM)	1 (≈ 2.08 µM)		
CC(=O)NC[C@H]1CN(c2ccc(/C=C(\Br)c3c(C)oc[n+]3C)c(F)c2)C(=O)O1	32	64	16	8	32	54	21
CC(=O)NC[C@H]1CN(c2ccc(/C=C/c3cccnc3)c(F)c2)C(=O)O1	2 (≈ 5.63 µM)	16 (≈ 45 µM)	2 (≈ 5.63 µM)	16 (≈ 45 µM)	4 (≈ 11.3 µM)	7.8	59
CC(=O)NC[C@H]1CN(c2ccc(/C=C(\Br)c3ccncc3)c(F)c2)C(=O)O1	1 (≈ 2.3 µM)	16 (≈ 36.8 µM)	2 (≈ 4.61 µM)	1 (≈ 2.3 µM)	8 (≈ 18.4 µM)	14	186

From ChEMBL document CHEMBL1134857, “The synthesis and biological evaluation of a novel series of antimicrobials of the oxazolidinone class” (Bioorg Med Chem Lett, 2002)
